Converted amounts (≈) assume the structure as drawn. The source made the active and inactive calls. No cut-off for these calls is given here.

In data set [1] the target is T1, Enoyl-[acyl-carrier-protein] reductase [NADH] (Mycobacterium tuberculosis, UniProt P9WGR1).
T1 sequence (P9WGR1 whole entry): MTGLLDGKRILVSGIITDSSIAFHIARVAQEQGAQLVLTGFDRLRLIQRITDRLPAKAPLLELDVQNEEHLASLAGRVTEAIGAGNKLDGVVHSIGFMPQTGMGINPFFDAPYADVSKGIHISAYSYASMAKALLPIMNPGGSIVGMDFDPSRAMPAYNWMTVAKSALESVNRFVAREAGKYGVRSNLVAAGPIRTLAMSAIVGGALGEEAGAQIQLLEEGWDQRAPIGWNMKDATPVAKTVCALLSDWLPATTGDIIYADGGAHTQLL
The experiment in a line: Inhibition of Mycobacterium tuberculosis InhA-catalysed chemical reaction in presence of NADH measured for 1 min by UV/Visible spectrophotometry. The method, boiled down:
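Recombinant MtInhA reaction at 25 °C in 100 mM Pipes pH 7.0, started by adding 2.2 μM enzyme and followed for 1 min. Substrate is DD-CoA, made from 2-trans-dodecenoic acid and CoA.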

The subject of data set [2] is Mycobacterium tuberculosis. The experiment in a line: Antibacterial activity against pan-sensitive Mycobacterium tuberculosis H37Rv ATCC 27294 measured after 7 days by resazurin dye based assay. It is filed as functional. Conditions: H37Rv ATCC 27294, 168 h, time 7 day. The method, boiled down: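 Resazurin reduction microplate assay (REMA) in Middlebrook 7H9 broth with 10% ADC and 5% DMSO. Compounds come from 2 mg/mL DMSO stocks and are 2-fold serially diluted, top concentration 0.08–40 μg/mL depending on solubility. MIC is the lowest concentration preventing the blue-to-pink colour change. Three independent experiments; the reported value is the modal or the highest value.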

The target in data set [3] is T2, Enoyl-[acyl-carrier-protein] reductase [NADH] (Mycobacterium tuberculosis) (UniProt P9WGR1).
T2 sequence (whole entry): T1 sequence (P9WGR1 whole entry)
The experiment in a line: Time dependent inhibition of Mycobacterium tuberculosis InhA.

In data set [4] the target is T2, Enoyl-[acyl-carrier-protein] reductase [NADH] (Mycobacterium tuberculosis). Description: Binding affinity to Mycobacterium tuberculosis InhA assessed as change in enthalpy at 250 uM in presence of NADH by fluorescence spectroscopy.
Data set [5] deals with T1, Enoyl-[acyl-carrier-protein] reductase [NADH]. The experiment in a line: Binding affinity to Mycobacterium tuberculosis InhA assessed as dissociation constant at 250 uM at 25 degreeC in presence of NADH by fluorescence spectroscopy. The method, boiled down: (§1)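 Titration of pre-formed MtInhA:NADH complex (2 mL of 3 μM enzyme with 20 μM NADH), adding microliter aliquots of 250 μM ligand stock with dilution kept ≤1%. Intrinsic fluorescence read at 295 nm excitation, 310–500 nm emission. Temperatures 15, 20, 25 and 30 °C. KD is fitted to a hyperbolic isotherm. ΔH°, ΔS° and ΔG° come from van't Hoff analysis of KD across temperatures.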

Data set [6] in a line: Cytotoxicity against African green monkey Vero cells assessed as reduction in cell viability incubated for 72 hrs by MTT assay. It is filed as toxicity, cell-based. Conditions: chlorocebus sabaeus. The method, boiled down:
(§2)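 Cells grown in DMEM with 10% FBS. HepG2 seeded at 4 × 10³ and Vero at 2 × 10³ cells/well, 24 h before dosing. Compounds at 1, 5 and 20 μM in 1% DMSO for 72 h at 37 °C, 5% CO2. MTT readout: 5 mg/mL reagent for 4 h, absorbance at 595 nm. Neutral red readout: 25 μg/mL dye for 3 h, then acid-ethanol desorb. Viability is expressed relative to 1% DMSO controls.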

The target in data set [7] is T2, Enoyl-[acyl-carrier-protein] reductase [NADH] (Mycobacterium tuberculosis). The experiment in a line: Binding affinity to Mycobacterium tuberculosis InhA assessed as change in entropy at 250 uM in presence of NADH by fluorescence spectroscopy.
Data set [8] is described as follows: Cytotoxicity against human HepG2 cells assessed as reduction in cell viability incubated for 72 hrs by neutral red uptake assay. It is filed as toxicity, cell-based. In outline: as §2
Data set [9] in a line: Selectivity index, ratio of CC50 for human HepG2 cells by neutral red uptake assay to MIC for pan-sensitive Mycobacterium tuberculosis H37Rv ATCC 27294. Format: toxicity. Conditions: read-out: Selectivity Index.
Data set [10] is described as follows: Cytotoxicity against African green monkey Vero cells assessed as reduction in cell viability incubated for 72 hrs by neutral red uptake assay. It is filed as toxicity, cell-based. Conditions: chlorocebus sabaeus. In outline:
as §2

Data set [11] has as its target T1, Enoyl-[acyl-carrier-protein] reductase [NADH]. The experiment in a line: Noncompetitive inhibition of Mycobacterium tuberculosis InhA using DD-CoA as substrate assessed as inhibition constant for enzyme-substrate-inhibitor ternary complex in presence of varying concentrations of NADH by double reciprocal plot analysis.
Data set [12] in a line: Selectivity index, ratio of CC50 for African green monkey Vero cells by neutral red uptake assay to MIC for pan-sensitive Mycobacterium tuberculosis H37Rv ATCC 27294. The conditions noted are these: read-out: Selectivity Index. It is filed as toxicity, cell-based.
In data set [13] the target is T2, Enoyl-[acyl-carrier-protein] reductase [NADH] (Mycobacterium tuberculosis). Description: Binding affinity to Mycobacterium tuberculosis InhA assessed as gibbs free energy change at 250 uM in presence of NADH by fluorescence spectroscopy. The method, boiled down: as §1
Data set [14] concerns the target T1, Enoyl-[acyl-carrier-protein] reductase [NADH]. Description: Competitive inhibition of Mycobacterium tuberculosis InhA using varying concentrations of DD-CoA as substrate assessed as inhibition constant for enzyme-inhibitor binary complex in presence of NADH by Lineweaver-Burk plot analysis. In outline:
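Steady-state kinetics with recombinant MtInhA in 100 mM Pipes pH 7.0 at 25 °C. NADH fixed at 60 μM, DD-CoA varied 15–135 μM, inhibitor at fixed-varied levels of 0.2–4 μM. Kis is fitted to the competitive inhibition equation.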

The nature of data set [15]: Cytotoxicity against human HepG2 cells assessed as reduction in cell viability incubated for 72 hrs by MTT assay. It is filed as toxicity, cell-based. The method, boiled down: as §2
Data set [16] can be described thus: Selectivity index, ratio of CC50 for African green monkey Vero cells by MTT assay to MIC for pan-sensitive Mycobacterium tuberculosis H37Rv ATCC 27294. It is filed as toxicity, cell-based. Conditions: read-out: Selectivity Index.
In data set [17] the target is T1, Enoyl-[acyl-carrier-protein] reductase [NADH]. Description: Noncompetitive inhibition of Mycobacterium tuberculosis InhA using DD-CoA as substrate assessed as inhibition constant for enzyme-inhibitor binary complex in presence of varying concentrations of NADH by double reciprocal plot analysis.
A short description of data set [18]: Selectivity index, ratio of CC50 for human HepG2 cells by MTT assay to MIC for pan-sensitive Mycobacterium tuberculosis H37Rv ATCC 27294. It is filed as toxicity. Conditions: read-out: Selectivity Index.
The subject of data set [19] is Mycobacterium tuberculosis. Description: Antibacterial activity against Mycobacterium tuberculosis H37Rv ATCC 27294 infected in CF-1 mouse assessed as reversal of bacterial growth in spleen at 300 uM/kg, po administered daily for 14 days starting from 7 days post infection. It is filed as functional, organism-based. The conditions noted are these: time 14.0 day. The method, boiled down: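 Mice treated by gavage from 7 days post-infection for 14 days, daily, at 300 or 450 μM/kg. Lungs and spleen homogenized in saline and plated for CFU. Comparisons are against vehicle and early-control groups.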

Turning to `Cc1ccc2nc(C)cc(Nc3ccc(N4CCCCC4)cc3)c2c1`, in data set [1], the IC50 was 17.2 µM. This molecule also returned an MIC in [2] of 7.5 µM (≈ 2.49 µg/mL).
As to `CCOC(=O)c1ccc2nc(C)cc(Nc3ccc(N4CCC(C)CC4)cc3)c2c1`, in data set [1], the IC50 is 10.9 µM. This molecule also yielded an MIC in data set [2] of 6.2 µM (≈ 2.5 µg/mL).
As to `COc1ccc2nc(C)cc(Nc3ccc(N4CCCCC4)cc3)c2c1`, in data set [1], the IC50 turned out to be 4.7 µM. The molecule also displayed an MIC in [2] of 3.6 µM (≈ 1.25 µg/mL).
Consider `Cc1cc(Nc2ccc(N3CCC(C)CC3)cc2)c2cc(Br)ccc2n1`, for which the TDI result in data set [3] was “inactive”. The deltaH in data set [4] is -5.6 kcal/mol. The Kd in data set [5] was 1250 nM. Besides, the CC50 at 72 h in data set [6] came to 9.7 µM; in data set [8], 12.2 µM; in data set [10], 6.2 µM; in [15], 5.3 µM. Moreover, the deltaS in data set [7] was 8.3 cal/mol/K. For the same molecule, the selectivity ratio stood at 17.4 in data set [9], 8.9 in data set [12], 13.8 in data set [16] and 7.6 in data set [18]. The IC50 in data set [1] came out at 1.4 µM. In addition, the Ki in [11] was determined as 690 nM; in data set [14], 790 nM; in [17], 720 nM. Also, the deltaG in data set [13] is -8 kcal/mol. This molecule also displayed an MIC in data set [2] of 0.7 µM (≈ 0.287 µg/mL).
On to `Cc1cc(Nc2ccc(-n3cccn3)cc2)c2cc(Br)ccc2n1`, for which, in data set [1], the IC50 was 4.85 µM. The same molecule returned an MIC in data set [2] of 3.3 µM (≈ 1.25 µg/mL).
On the same counts, the results for `CCOC(=O)c1ccc2nc(C)cc(Nc3ccc(CC)cc3)c2c1` are 41.3 µM and 29.9 µM (≈ 10 µg/mL).
On the same counts, the results for `CCOC(=O)c1ccc2nc(C)cc(Nc3ccc(CN4CCCCC4)cc3)c2c1` are more than 50 µM and 49.6 µM (≈ 20 µg/mL).
Consider `Cc1cc(Nc2ccc(N3CCCCC3)cc2)c2cc(F)ccc2n1`, for which the IC50 in [1] amounted to 38.3 µM. The molecule further registered an MIC in data set [2] of 14.9 µM (≈ 5 µg/mL).
As to `Cc1cc(Nc2ccc(N3CCC(c4ccccc4)CC3)cc2)c2cc(Br)ccc2n1`, in [1], the IC50 is more than 50 µM. The molecule also showed an MIC in data set [2] of 1.33 µM (≈ 0.628 µg/mL).
Turning to `Cc1cc(Nc2ccc(N3CCCCC3)cc2)c2cc(C(C)C)ccc2n1`, in data set [1], the IC50 came out at 8.2 µM. In [2], this molecule yielded an MIC of 6.9 µM (≈ 2.48 µg/mL).
The corresponding values for `CCOC(=O)c1ccc2nc(C)cc(Nc3ccc(C(=O)N4CCCC4)cc3)c2c1` are 44.5 µM and more than 49.6 µM.
For the molecule `CCCCc1ccc(Nc2cc(C)nc3ccc(C(=O)OCC)cc23)cc1`, the IC50 in [1] was determined as 11.2 µM. This molecule also yielded an MIC in data set [2] of 6.9 µM (≈ 2.5 µg/mL).
In the case of `Cc1cc(Nc2ccc(N3CCCCC3)cc2)c2cc(C#N)ccc2n1`, the IC50 in data set [1] came to 19.6 µM. The same molecule registered an MIC in [2] of 14.6 µM (≈ 5 µg/mL).
With `CCOC(=O)c1ccc2nc(C)cc(Nc3ccc(N4CCN(Cc5ccccc5)CC4)cc3)c2c1`, the IC50 in [1] worked out at 26.2 µM. In data set [2], the MIC came out at 10.4 µM (≈ 5 µg/mL).
The corresponding values for `CCc1cc(Nc2ccc(N3CCCCC3)cc2)c2cc(Cl)ccc2n1` are 2.9 µM and 1.7 µM (≈ 0.622 µg/mL).
As for `Cc1cc(Nc2ccc(N3CCCC3CO)cc2)c2cc(Br)ccc2n1` (stereo not given), in data set [1], the IC50 is more than 50 µM. This molecule also showed an MIC in data set [2] of 12.1 µM (≈ 4.99 µg/mL).
In the case of `CCCc1ccc(Nc2cc(C)nc3ccc(C(=O)OCC)cc23)cc1`, the IC50 in [1] is 19.6 µM. In data set [2], this molecule had an MIC of 14.3 µM (≈ 4.98 µg/mL).
The corresponding values for `Cc1cc(Nc2ccc(N3CCCCC3)cc2)c2cc(N(C)C)ccc2n1` are 20 µM and 6.9 µM (≈ 2.49 µg/mL).
On the same counts, the results for `CCc1cc(Nc2ccc(N3CCCCC3)cc2)c2cc(Br)ccc2n1` are 1.54 µM and 0.75 µM (≈ 0.308 µg/mL).
On the same counts, the results for `Cc1cc(Nc2ccc(N3CCCCC3)cc2)c2cc([N+](=O)[O-])ccc2n1` are 18.6 µM and 6.9 µM (≈ 2.5 µg/mL).
Take `CCOC(=O)c1ccc2nc(C)cc(Nc3ccc(-n4cccn4)cc3)c2c1`: the IC50 in data set [1] turned out to be 8 µM. Besides, in [2], the MIC was more than 6.7 µM.
On the same counts, the results for `CCOC(=O)c1ccc2nc(C)cc(Nc3ccc(N4CCSCC4)cc3)c2c1` are more than 50 µM and more than 12.3 µM.
For the molecule `CCOC(=O)c1ccc2nc(C)cc(Nc3ccc(N4CCOCC4)cc3)c2c1`, in data set [1], the IC50 turned out to be 19.5 µM. The molecule further showed an MIC in [2] of 51.1 µM (≈ 20 µg/mL).
On the same counts, the results for `CCOC(=O)c1ccc2nc(C)cc(Nc3ccc(N4CCCC4)cc3)c2c1` are 21.7 µM and 13.3 µM (≈ 4.99 µg/mL).
For `CCOc1ccc2nc(C)cc(Nc3ccc(N4CCCCC4)cc3)c2c1`, the IC50 in [1] is 9.5 µM. Moreover, in data set [2], inhibition of growth (MIC) required 6.9 µM (≈ 2.49 µg/mL).
As for `CCOC(=O)c1ccc2nc(C)cc(Nc3ccc(-n4cnc5ccccc54)cc3)c2c1`, the IC50 in [1] is 42.1 µM. The MIC in data set [2] was more than 47.3 µM.
On to `CC[C@@H](CO)NCCN[C@@H](CC)CO`, for which the outcome in data set [19] was inactive.
In the case of `CO[C@H]1/C=C/O[C@@]2(C)Oc3c(C)c(O)c4c(O)c(c(/C=N/N5CCN(C)CC5)c(O)c4c3C2=O)NC(=O)/C(C)=C\C=C\[C@H](C)[C@H](O)[C@@H](C)[C@@H](O)[C@@H](C)[C@H](OC(C)=O)[C@@H]1C` [RIFAMPIN], the MIC in [2] was 0.05 µM (≈ 0.0411 µg/mL).
